From PubChem BioAssay
In the library only some 1% were active in any assay of this set; here they are far more common.
T cell modulator = T cell immune modulation candidate; 2C CD8+ T cell-vesicle binding, flow cytometry; active compounds read low; response (vesicle binding), % at 7 µM; 330,000 compounds, 0.068% hits;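 active = response, share of CD8 T cells binding vesicles, and their 90th percentile fluorescence all below set limits, cut at about 80% in these data, passing the limit was not always enough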;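 also: values below 100% mean blocked vesicle binding to the CD8+ T cells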
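Test system: purified 2C TCR transgenic mouse naive CD8+ T cells. Probe or stimulus: QL9-peptide-loaded Drosophila micro-vesicles bearing Ld, ICAM-1 and B7-1. Incubation: binding step 1.5 h, 37 °C, antibody labelling 20 min, ice. Measured by: flow cytometry of vesicle-bound cells.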
Bfl-1 A1 inh = inhibitors of the anti-apoptotic protein A1, read as caspase activation. MEF A1-2A-BIM cells, Caspase-Glo 3/7 luminescence, 3 h; percent of clofoctol response, vehicle zero. caspase activation, % (concentration not given with the values). 330,000 compounds, 0.066% hits. AID 2462;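 active = over half of replicate activation scores above 10%, or exactly half above 10 with the replicate mean above 10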
NLRP3 yeast inh = NALP3 inhibition in yeast. Yeast reconstituted NLRP3/ASC/caspase-1, beta-gal luminescence, 24 h. inhibition, % at 10 µM. 330,000 compounds, 0.39% hits;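 active = inhibition of 50% or more; inactive = inhibition below 50%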;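 also: plate controls were induced DMSO wells for no effect and uninduced yeast grown without galactose for full effect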
NALP1 inh = inhibitors of NALP1 inflammasome in yeast; S. cerevisiae NALP1/ASC/caspase-1 growth, X-gal OD620, 72 h; inhibition, % at 10 µM; 280,000 compounds, 0.61% hits; in the data active = inhibition mostly above about 24%, no sharp cut-off; inactive = mostly below about 32%
* marks the source's active call; other numbers are inactive results; i = inactive; nt = no result shown.

SMILES	T cell modulator	Bfl-1 A1 inh	NLRP3 yeast inh	NALP1 inh
CC(C)(C)C1CCc2onc(C(=O)NC3CCCC3)c2C1 (stereo not given)	504	-7	18	-14
Cc1cc(C)c(OCCCn2ccnc2)c(C)c1	134	0	-3	10
O=C(Nc1ccc2oc(-c3ccccc3)nc2c1)C1CCCO1 (stereo not given)	239	-8	22	31
CCC(Sc1nc(N)c(NC(=O)c2ccc(Br)o2)c(=O)[nH]1)C(=O)O (stereo not given)	209	0	12	7
CCS(=O)(=O)Nc1ccc2c(c1)N(C(C)=O)c1ccccc1CC2	243	0	13	28*
COc1cccc(NC(=O)CN(C)C(=O)Cc2c(C)nc3ccccc3c2C)c1	407	1	18	nt
O=C(NCCCN1CCN(CCCNC(=O)c2ccc3c(c2)OCO3)CC1)c1ccc2c(c1)OCO2	261	0	5	28*
CCOc1cc(CNCCO)cc(Br)c1OCc1ccc(Cl)cc1	141	0	12	22
Cc1cc(C)cc(N2C(=O)CC(Sc3nnnn3-c3ccccc3)C2=O)c1 (stereo not given)	321	1	33	43*
CC(=O)c1c(C)[nH]c(C(=O)OCc2csc(CC(=O)Nc3ccccc3C)n2)c1C	276	-1	3	nt
Clc1ccc(Nc2ccc(NCc3ccccc3)nn2)cc1	208	1	35	72*
COc1cc2ccccc2cc1C(=O)OCc1nc2ccsc2c(=O)[nH]1	309	0	5	nt
CCOC(=O)N=Nc1c(O)n(CC(=O)OC)c2ccccc12	235	0	27	16
C=CCNC(=S)N1CCC(C(=O)c2ccc(Cl)cc2)CC1	i	0	-3	-2
CCOc1ccc(C(=O)Nc2ccccc2C#N)cc1[N+](=O)[O-]	430	0	22	38
Cc1sc2cc3c(c(C(=O)c4ccccc4)[n+]2c1C)-c1cccc2cccc-3c12	240	-1	nt	10
N=c1c2c(ncn1Cc1ccco1)Oc1c(ccc3ccccc13)C2c1ccccc1 (stereo not given)	158	0	21	63*
Cc1ccc(C)c(Cn2c(CN(C)Cc3ccccc3)nc3c2c(=O)n(C)c(=O)n3C)c1	679	0	0	40*
CC1(C)COC(c2cc([N+](=O)[O-])ccc2Cl)=N1	294	0	28	1
CC(C)CC(NC(=O)c1ccc(Cl)cc1)C(=O)OCC(=O)c1ccc2c(c1)NC(=O)CO2 (stereo not given)	215	15*	8	-19
COc1ccc(C(=O)Nc2ccc(N3CCN(C(=O)c4ccccc4C)CC3)cc2)cc1	611	-1	16	10
NC(=O)C1CCN(c2nc(-c3ccccc3-c3ccccc3)cs2)CC1	310	0	9	nt
CN(C)CCCNS(=O)(=O)c1ccc(Cl)s1	135	-1	6	30*
Nc1nc(NCCOCCO)nc(Nc2cccc(F)c2)c1[N+](=O)[O-]	261	-1	17	-8
Cc1ccc(C(=O)COC(=O)c2ccc3c(c2)C(=O)N(c2cccc4ncccc24)C3=O)cc1	188	6.4*	-6	35
SMILES	T cell modulator	Bfl-1 A1 inh	NLRP3 yeast inh	NALP1 inh
Cc1ccc2c(c1)[C@@H]1[C@H](CO2)[C@H](c2ccccc2)[C@]2(C)C(=O)N[C@H](C)C(=O)N12	874	-1	12	nt
COc1ccccc1CNS(=O)(=O)c1cc2c3c(c1)CCN3C(=O)CC2	376	1	12	nt
N#C/C(C(N)=O)=C1/SC=C(c2ccccc2)N1c1ccccc1	435	0	11	37*
O=C(CN(Cc1ccc(F)cc1)C(=O)CCC(=O)Nc1ccccn1)NCCc1ccccc1	474	0	17	-11
COc1ccc(C(=O)C(CN2CCOCC2)c2ccccc2)cc1F (stereo not given)	nt	nt	nt	41*
Cc1ccc(-c2nc(NC(=O)c3nn(C)cc3[N+](=O)[O-])sc2C)cc1	304	11*	26	12
Nc1nonc1-n1nnc(C(=O)N/N=C/c2ccccn2)c1CNc1ccccc1	i	1	13	-18
O=C(CSc1ncn[nH]1)NCc1ccccc1	135	0	7	28*
CN1CCC(N(C)C(=O)c2ccc(Cl)c(S(=O)(=O)N(C)c3ccc(Cl)cc3)c2)CC1	219	1	23	nt
Cc1ccc(S(=O)(=O)n2c(C)nc3cc(C)ccc32)cc1	161	0	15	10
COC(c1ccccc1)c1nnc(CCC(=O)N(C)CCc2ccccc2)o1 (stereo not given)	248	0	5	30*
O=C(/C=C/c1c(F)cccc1Cl)Nc1ccncc1	449	-6	2	42
CC(=O)NS(=O)(=O)c1ccc(NC(=S)NC(=O)c2ccco2)cc1	431	0	6	3
O=C(N/N=C/c1cccc(Br)c1)C1CC(=O)N(c2ccccc2)C1 (stereo not given)	459	1	-5	-4
N#Cc1nc(-c2ccccc2F)oc1NCCc1ccccc1	373	0	31	10
CCn1c(COc2ccccc2C)nnc1SCC(=O)CC(=O)Nc1ccccc1OC	311	1	9	7
Cc1ccc(NC(=S)Nc2cc(C(=O)O)ccc2N2CC3CC(C2)c2cccc(=O)n2C3)cc1C (stereo not given)	271	0	21	37*
O=c1cc(-c2ccc(F)cc2)oc2ccccc12	467	0	17	nt
O=C(NCCc1ccc([N+](=O)[O-])cc1)c1ccccc1	172	0	2	34*
O=C(CSc1ccccn1)Nc1ccc(Br)cn1	321	0	36	16
COCCN(C(=O)c1ccc(COc2ccccc2)o1)c1c(N)n(CC(C)C)c(=O)[nH]c1=O	144	-1	-4	nt
COc1cccc(/C=C/C(=O)c2ccc[nH]2)c1	195	-3	-5	42*
CNC(=O)Nc1ccc2snnc2c1	598	0	20	34*
N#Cc1ccc(S(=O)(=O)NCC(=O)OCC(=O)N2CCCC2=O)cc1	222	0	19	nt
O=C(c1ccco1)N1CCN(C(=O)c2cccc3c2C(=O)N(Cc2cccnc2)C3)CC1	700	nt	9	36*
SMILES	T cell modulator	Bfl-1 A1 inh	NLRP3 yeast inh	NALP1 inh
COc1ccc(-n2c(C)cc(C(=O)CCl)c2C)cc1	531	3	-55	42*
O=C(/C=C/c1ccc(Cl)cc1)c1ccc([N+](=O)[O-])o1	148	9.9*	25	nt
COc1cccc(N2C(=O)C3C(C2=O)C3(c2ccccc2)c2ccccc2)c1 (stereo not given)	708	0	4	32*
c1ccc2c(c1)nc(N1CCCCC1)c1ccccc12	i	0	13	39*
CC(C)(C)NCC(=O)c1c[nH]c2ccccc12	200	0	5	30*
CC(C)N1C/C(=C/c2cccnc2)C(=O)/C(=C/c2cccnc2)C1	nt	nt	nt	106*
COc1cc(NC(=O)c2ccc(C)cc2C)ccc1NC(=O)c1cc2ccccc2o1	195	15*	6	-15
Cc1ccc(-c2nc(NC(=O)c3nn(C)cc3[N+](=O)[O-])sc2C)cc1C	246	39*	8	0
COc1ccc(N(C(C)=O)C2C=CS(=O)(=O)C2)c(OC)c1 (stereo not given)	523	0	14	39*
